# Test results reported in paper PMC9328826 (Journal of Food and Drug Analysis, 2016).
# Assays:
# [1] = WST-8 cytotoxicity assay on NIH/3T3 cells; assay type: cell-based; details: mouse, NIH/3T3 embryonic fibroblast cells
# How it was run: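 NIH/3T3 cells, cultured in HEPES-buffered E-MEM with 10% FBS at 37°C, 5% CO2, seeded at 2 × 10^3 cells/well. Exposed to test compound at 0.5–10 μM for 24 and 48 hours at 37°C, with 0.1% DMSO for control and cell-free blank. WST-8 added for 4 hours, then OD read at 450 nm. Viability given as % of control (n = 3); IC50 fitted from dose-response curve by Hill slope.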
# caspase-8 = assay: Caspase-8 activity, FAM-LETD-FMK fluorescence probe; assay type: cell-based, human; details: HeLa, 24 hours; Compound 1 at 3 μM
# How it was run: (§1)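 HeLa cells grown in E-MEM with 4.2 mM HEPES, 10% FBS, penicillin/streptomycin, 37°C, 5% CO2. 3 × 10^6 cells exposed to test compound at 3 μM for 24 hours, harvested, labelled 1 hour at 37°C with FAM-FLICA probe (DEVD-FMK caspase-3/7, LETD-FMK caspase-8, LEHD-FMK caspase-9), washed. Fluorescence at ex 485/em 530 nm on a plate reader, given as n-fold over control. Mean ± SD; Duncan test.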
# caspase-3/7 = assay: Caspase-3/7 activity, FAM-DEVD-FMK fluorescence probe; assay type: cell-based, human; details: HeLa, 24 hours; Compound 1 at 3 μM
# How it was run: as §1
# caspase-9 = assay: Caspase-9 activity, FAM-LEHD-FMK fluorescence probe; assay type: cell-based, human; details: HeLa, 24 hours; Compound 1 at 3 μM
# How it was run: as §1
# [2] = test system: mitochondria membrane potential of HeLa cells; assay: JC-1 assay of mitochondria membrane potential; assay type: cell-based, human; details: 10 μM, 48 hours, untreated cells 294
# How it was run: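 5 × 10^5 HeLa cells exposed to test compound at 3 μM for 24 and 48 hours, or to a reference drug at 10 μM. Stained with JC-1 for 30 minutes at 37°C, then washed. Green signal read at ex 485/em 530 nm on a plate reader. Red fluorescence (ex 520/em 595 nm) imaged by microscopy at ×400, with intensity quantified from the images. Mean ± SD; Duncan test.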
# K562/ADM cell line = details: read-out: IC50, cytotoxic activity on K562/ADM cell line; 72 hours ref 11; cited from earlier work
# HT-29 cell line = details: read-out: IC50, cytotoxic activity on HT-29 cell line; 72 hours ref 19; cited from earlier work
Compound,IC50 at 24 h [1],IC50 at 48 h [1],also measured
"C=C1C(=O)O[C@H]2[C@H]1[C@H](OC(=O)[C@@]1(C)O[C@H]1C)[C@@H](OC(C)=O)/C(C(=O)OC)=C\CC[C@@]1(C)O[C@H]21 [Compound 3, Enhydrin]",2700 nM,1530 nM,
"C=C1C(=O)O[C@@H]2/C=C(\C)CC/C=C(/C(=O)OC)[C@H](OC(C)=O)[C@@H](OC(=O)[C@]3(C)O[C@@H]3C)[C@@H]12 [Compound 4, Uvedalin]",5290 nM,2660 nM,increase of caspase-8 activity against control (caspase-8): 1.47 fold; increase of caspase-3/7 activity against control (caspase-3/7): 2.34 fold; increase of caspase-9 activity against control (caspase-9): 3.17 fold
COc1cc([C@@H]2c3cc4c(cc3[C@@H](O[C@@H]3O[C@@H]5CO[C@@H](C)O[C@H]5[C@H](O)[C@H]3O)[C@H]3COC(=O)[C@H]23)OCO4)cc(OC)c1O [Etoposide],7430 nM,820 nM,"red fluorescence intensity (RFI), JC-1 [2]: 17.56; increase of caspase-8 activity against control (caspase-8): 3.18 fold; increase of caspase-3/7 activity against control (caspase-3/7): 3.88 fold; increase of caspase-9 activity against control (caspase-9): 3.96 fold"
CO[C@@]12[C@H](COC(N)=O)C3=C(C(=O)C(C)=C(N)C3=O)N1C[C@@H]1N[C@@H]12 [Mitomycin C],4430 nM,1260 nM,
C=C1C(=O)O[C@H]2[C@H]1CC/C(C)=C/CC[C@@]1(C)O[C@@H]21 [Parthenolide],12300 nM,8950 nM,
CC(=O)O[C@H]1C(=O)[C@@]2(C)[C@H]([C@H](OC(=O)c3ccccc3)[C@]3(O)C[C@H](OC(=O)[C@H](O)[C@@H](NC(=O)c4ccccc4)c4ccccc4)C(C)=C1C3(C)C)[C@]1(OC(C)=O)CO[C@@H]1C[C@@H]2O [Taxol],390 nM,120 nM,
C=C1CC[C@H]2C(OC(=O)[C@@H]2C)[C@H]2[C@@H]1CC(=O)[C@@H]2CC=C1CC[C@H]2C(=C)[C@H](O)C[C@@H]3[C@H](OC(=O)[C@H]3C)[C@@H]12 (stereo partly drawn) [biguaiascorzolide A],,,IC50 (K562/ADM cell line): 39800 nM
rufescenolide C,,,IC50 (HT-29 cell line): 150 nM
